These results are taken from ChEMBL document CHEMBL1146690, “Design and synthesis of aminopropyl tetrahydroindole-based indolin-2-ones as selective and potent inhibitors of Src and Yes tyrosine kinase” (Bioorg Med Chem Lett, 2004).

What is called IC50 is the point on the concentration scale where inhibition reaches its midpoint.

Tyrosine-protein kinase Lck, sequence (P06239 whole entry): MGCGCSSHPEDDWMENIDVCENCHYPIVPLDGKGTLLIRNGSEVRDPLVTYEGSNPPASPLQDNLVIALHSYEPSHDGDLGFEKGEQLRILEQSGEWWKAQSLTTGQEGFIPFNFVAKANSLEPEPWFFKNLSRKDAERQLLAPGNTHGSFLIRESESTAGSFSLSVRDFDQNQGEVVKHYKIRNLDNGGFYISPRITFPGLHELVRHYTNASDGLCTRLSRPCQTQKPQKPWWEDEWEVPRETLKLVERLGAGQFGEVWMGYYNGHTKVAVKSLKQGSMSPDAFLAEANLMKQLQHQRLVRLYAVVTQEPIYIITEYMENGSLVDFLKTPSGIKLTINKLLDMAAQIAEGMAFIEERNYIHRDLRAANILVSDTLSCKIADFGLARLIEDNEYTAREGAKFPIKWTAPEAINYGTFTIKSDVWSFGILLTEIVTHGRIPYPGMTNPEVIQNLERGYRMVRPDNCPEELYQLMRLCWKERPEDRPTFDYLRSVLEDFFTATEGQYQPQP
Platelet-derived growth factor receptor beta, sequence (P09619 whole entry): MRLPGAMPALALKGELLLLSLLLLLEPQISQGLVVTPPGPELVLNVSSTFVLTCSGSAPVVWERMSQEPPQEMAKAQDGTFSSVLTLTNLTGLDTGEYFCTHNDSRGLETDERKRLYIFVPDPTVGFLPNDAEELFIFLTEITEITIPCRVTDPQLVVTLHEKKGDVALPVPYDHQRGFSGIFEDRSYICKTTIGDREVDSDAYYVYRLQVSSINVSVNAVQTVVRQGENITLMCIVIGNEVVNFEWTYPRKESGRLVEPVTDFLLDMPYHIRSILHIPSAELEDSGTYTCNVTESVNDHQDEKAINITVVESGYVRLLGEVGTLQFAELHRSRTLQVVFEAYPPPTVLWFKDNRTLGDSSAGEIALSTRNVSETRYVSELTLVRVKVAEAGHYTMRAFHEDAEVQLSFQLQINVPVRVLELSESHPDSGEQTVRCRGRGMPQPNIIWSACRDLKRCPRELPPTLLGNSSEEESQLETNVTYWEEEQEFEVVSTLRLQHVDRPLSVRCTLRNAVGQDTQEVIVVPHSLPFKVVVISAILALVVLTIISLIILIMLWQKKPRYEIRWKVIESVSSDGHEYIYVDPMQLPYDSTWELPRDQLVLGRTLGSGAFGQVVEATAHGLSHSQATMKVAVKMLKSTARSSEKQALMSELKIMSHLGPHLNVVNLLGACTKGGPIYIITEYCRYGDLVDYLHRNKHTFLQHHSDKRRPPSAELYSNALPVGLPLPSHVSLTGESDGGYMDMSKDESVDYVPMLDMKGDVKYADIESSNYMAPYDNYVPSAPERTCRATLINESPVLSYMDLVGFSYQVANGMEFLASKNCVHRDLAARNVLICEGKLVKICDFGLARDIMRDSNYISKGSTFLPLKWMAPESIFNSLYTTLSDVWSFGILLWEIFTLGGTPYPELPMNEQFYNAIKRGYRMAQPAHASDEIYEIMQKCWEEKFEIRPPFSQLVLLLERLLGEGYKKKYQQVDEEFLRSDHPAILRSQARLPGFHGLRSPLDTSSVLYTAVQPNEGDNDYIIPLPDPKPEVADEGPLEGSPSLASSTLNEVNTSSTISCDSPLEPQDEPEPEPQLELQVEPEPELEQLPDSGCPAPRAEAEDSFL
Proto-oncogene tyrosine-protein kinase Src, sequence (P12931 2-536 limits assumed): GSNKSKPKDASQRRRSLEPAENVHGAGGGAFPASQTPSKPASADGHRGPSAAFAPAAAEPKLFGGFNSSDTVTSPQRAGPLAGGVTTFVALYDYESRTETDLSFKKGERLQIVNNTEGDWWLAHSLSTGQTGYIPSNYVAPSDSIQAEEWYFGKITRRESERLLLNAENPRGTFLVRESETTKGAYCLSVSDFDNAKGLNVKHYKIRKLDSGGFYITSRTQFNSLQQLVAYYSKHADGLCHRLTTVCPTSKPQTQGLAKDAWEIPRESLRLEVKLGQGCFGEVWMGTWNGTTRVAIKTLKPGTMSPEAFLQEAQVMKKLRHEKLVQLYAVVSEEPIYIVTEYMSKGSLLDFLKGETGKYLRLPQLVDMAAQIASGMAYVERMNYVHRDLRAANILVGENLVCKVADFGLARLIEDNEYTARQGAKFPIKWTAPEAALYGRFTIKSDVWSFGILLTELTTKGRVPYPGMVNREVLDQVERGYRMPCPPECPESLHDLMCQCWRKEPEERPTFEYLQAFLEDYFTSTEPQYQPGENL

The first assay concerns the target Platelet-derived growth factor receptor beta (Homo sapiens, UniProt P09619). As to the kind of experiment: Inhibitory activity against PDGFRbeta tyrosine kinase. An outline of the steps:
(§1)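 Enzymatic kinase inhibition run by previously reported methods. Each IC50 came from at least two separate tests with deviation under 20%, and the mean is reported.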
The compound `CNS(=O)(=O)c1ccc2c(c1)/C(=C/c1[nH]c3c(c1CCC(N)=O)CCCC3)C(=O)N2` showed an IC50 of 6600 nM.
As to `CNS(=O)(=O)c1ccc2c(c1)/C(=C/c1[nH]c3c(c1CCCN1CCN(C)CC1)CCCC3)C(=O)N2`, the IC50 is 10000 nM. Against the preceding compound, the IC50 is about 1.5-fold higher.
With `CCS(=O)(=O)c1ccc2c(c1)/C(=C/c1[nH]c3c(c1CCCN1CCN(CCO)CC1)CCCC3)C(=O)N2`, it took 9000 nM to reach half-maximal inhibition (IC50).
Same read-out and setting: under `CNS(=O)(=O)c1ccc2c(c1)/C(=C/c1[nH]c3c(c1CCCN1CCN(CCO)CC1)CCCC3)C(=O)N2` stands 5600 nM; under `CNS(=O)(=O)c1ccc2c(c1)/C(=C/c1[nH]c3c(c1CCCN1CCOCC1)CCCC3)C(=O)N2`, 18000 nM.
Still for that read-out and setting: under `CNS(=O)(=O)c1ccc2c(c1)/C(=C/c1[nH]c3c(c1CCCN1CCN(CC(=O)O)CC1)CCCC3)C(=O)N2` stands 8000 nM; under `CCS(=O)(=O)c1ccc2c(c1)/C(=C/c1[nH]c3c(c1CCCN1CCC(O)CC1)CCCC3)C(=O)N2`, 2300 nM.
The same measure, in the same setting: under `CCS(=O)(=O)c1ccc2c(c1)/C(=C/c1[nH]c3c(c1CCCN1CCN(C)CC1)CCCC3)C(=O)N2` stands 11000 nM.
In turn, `CCS(=O)(=O)c1ccc2c(c1)/C(=C/c1[nH]c3c(c1CCCN(C)C)CCCC3)C(=O)N2` showed an IC50 of 2500 nM. This IC50 lies about 4.4-fold lower than the previous one.
On the same count and under the same terms, under `CNS(=O)(=O)c1ccc2c(c1)/C(=C/c1[nH]c3c(c1CCCN(C)C)CCCC3)C(=O)N2` stands 3300 nM; under `CCS(=O)(=O)c1ccc2c(c1)/C(=C/c1[nH]c3c(c1CCCN1CCN(CC(=O)O)CC1)CCCC3)C(=O)N2`, 13000 nM.

Another assay has as its target Tyrosine-protein kinase Lck (Homo sapiens, UniProt P06239). Put plainly: Inhibitory activity against Lck tyrosine kinase.
On to `CNS(=O)(=O)c1ccc2c(c1)/C(=C/c1[nH]c3c(c1CCC(N)=O)CCCC3)C(=O)N2`, for which the IC50 is 100 nM.
For the compound `CNS(=O)(=O)c1ccc2c(c1)/C(=C/c1[nH]c3c(c1CCCN1CCN(C)CC1)CCCC3)C(=O)N2`, the IC50 stood at 700 nM.
On the same count and under the same terms, the same measure for `CCS(=O)(=O)c1ccc2c(c1)/C(=C/c1[nH]c3c(c1CCCN1CCN(CCO)CC1)CCCC3)C(=O)N2`: 500 nM.
The same measure, in the same setting: under `CNS(=O)(=O)c1ccc2c(c1)/C(=C/c1[nH]c3c(c1CCCN1CCN(CCO)CC1)CCCC3)C(=O)N2` stands 400 nM; under `CNS(=O)(=O)c1ccc2c(c1)/C(=C/c1[nH]c3c(c1CCCN1CCN(CC(=O)O)CC1)CCCC3)C(=O)N2`, 100 nM.
The same measure, in the same setting: the same measure for `CCS(=O)(=O)c1ccc2c(c1)/C(=C/c1[nH]c3c(c1CCCN1CCC(O)CC1)CCCC3)C(=O)N2`: 700 nM; for `CCS(=O)(=O)c1ccc2c(c1)/C(=C/c1[nH]c3c(c1CCCN1CCN(C)CC1)CCCC3)C(=O)N2`: 600 nM.
As for `CCS(=O)(=O)c1ccc2c(c1)/C(=C/c1[nH]c3c(c1CCCN(C)C)CCCC3)C(=O)N2`, the IC50 worked out at 200 nM.
Still for that read-out and setting: under `CNS(=O)(=O)c1ccc2c(c1)/C(=C/c1[nH]c3c(c1CCCN(C)C)CCCC3)C(=O)N2` stands 1600 nM; under `CCS(=O)(=O)c1ccc2c(c1)/C(=C/c1[nH]c3c(c1CCCN1CCN(CC(=O)O)CC1)CCCC3)C(=O)N2`, 400 nM.

The target in the next assay is Vascular endothelial growth factor receptor 2 (Homo sapiens, UniProt P35968). As to the kind of experiment: Inhibitory activity against Vascular endothelial growth factor receptor 2.
Vascular endothelial growth factor receptor 2, sequence (P35968 whole entry): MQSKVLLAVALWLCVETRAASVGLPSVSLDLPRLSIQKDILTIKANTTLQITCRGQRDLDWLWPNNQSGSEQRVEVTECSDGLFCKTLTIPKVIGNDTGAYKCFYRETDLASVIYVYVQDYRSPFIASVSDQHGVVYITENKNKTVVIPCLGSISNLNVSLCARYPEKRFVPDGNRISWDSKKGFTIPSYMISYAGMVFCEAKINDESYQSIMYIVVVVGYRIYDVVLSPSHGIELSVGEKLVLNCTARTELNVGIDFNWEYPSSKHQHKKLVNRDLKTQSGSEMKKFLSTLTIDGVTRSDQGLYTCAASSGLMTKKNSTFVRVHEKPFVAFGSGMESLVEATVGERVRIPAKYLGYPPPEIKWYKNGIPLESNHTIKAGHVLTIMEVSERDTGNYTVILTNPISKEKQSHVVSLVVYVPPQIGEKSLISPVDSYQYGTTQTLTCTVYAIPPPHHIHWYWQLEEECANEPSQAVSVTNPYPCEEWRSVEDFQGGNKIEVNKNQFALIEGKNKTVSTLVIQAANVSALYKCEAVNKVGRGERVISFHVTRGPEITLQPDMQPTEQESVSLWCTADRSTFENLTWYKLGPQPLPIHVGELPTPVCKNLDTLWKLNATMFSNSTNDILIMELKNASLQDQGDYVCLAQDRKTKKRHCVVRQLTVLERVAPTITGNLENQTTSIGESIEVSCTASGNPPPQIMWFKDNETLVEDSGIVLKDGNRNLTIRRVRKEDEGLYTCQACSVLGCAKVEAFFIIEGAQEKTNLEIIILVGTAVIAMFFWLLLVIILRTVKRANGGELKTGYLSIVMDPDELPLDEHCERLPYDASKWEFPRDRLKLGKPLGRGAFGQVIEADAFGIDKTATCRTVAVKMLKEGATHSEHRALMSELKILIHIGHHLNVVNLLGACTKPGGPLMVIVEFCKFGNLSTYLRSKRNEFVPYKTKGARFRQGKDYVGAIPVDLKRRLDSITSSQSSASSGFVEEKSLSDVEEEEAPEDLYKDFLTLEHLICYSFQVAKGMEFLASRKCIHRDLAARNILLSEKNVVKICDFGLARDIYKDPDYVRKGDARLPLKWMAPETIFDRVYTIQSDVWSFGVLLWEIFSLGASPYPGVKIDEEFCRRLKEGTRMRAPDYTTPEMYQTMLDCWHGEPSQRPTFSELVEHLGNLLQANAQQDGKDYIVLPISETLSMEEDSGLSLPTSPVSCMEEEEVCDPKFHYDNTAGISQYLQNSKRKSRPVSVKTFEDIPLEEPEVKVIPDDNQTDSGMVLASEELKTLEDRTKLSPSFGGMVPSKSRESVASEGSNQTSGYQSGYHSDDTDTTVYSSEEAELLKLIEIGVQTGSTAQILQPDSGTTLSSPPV
Consider `CNS(=O)(=O)c1ccc2c(c1)/C(=C/c1[nH]c3c(c1CCC(N)=O)CCCC3)C(=O)N2`, for which the midpoint of inhibition, the IC50, lay at 500 nM.
Still for that read-out and setting: the same measure for `CNS(=O)(=O)c1ccc2c(c1)/C(=C/c1[nH]c3c(c1CCCN1CCN(C)CC1)CCCC3)C(=O)N2`: 300 nM; for `CCS(=O)(=O)c1ccc2c(c1)/C(=C/c1[nH]c3c(c1CCCN1CCN(CCO)CC1)CCCC3)C(=O)N2`: 400 nM.
On the same count and under the same terms, the same measure for `CNS(=O)(=O)c1ccc2c(c1)/C(=C/c1[nH]c3c(c1CCCN1CCN(CCO)CC1)CCCC3)C(=O)N2`: 400 nM; for `CNS(=O)(=O)c1ccc2c(c1)/C(=C/c1[nH]c3c(c1CCCN1CCOCC1)CCCC3)C(=O)N2`: 2300 nM.
With `CNS(=O)(=O)c1ccc2c(c1)/C(=C/c1[nH]c3c(c1CCCN1CCN(CC(=O)O)CC1)CCCC3)C(=O)N2`, 400 nM corresponded to half-maximal inhibition (IC50).
Take `CCS(=O)(=O)c1ccc2c(c1)/C(=C/c1[nH]c3c(c1CCCN1CCN(C)CC1)CCCC3)C(=O)N2`: the IC50 worked out at 2600 nM.
`CCS(=O)(=O)c1ccc2c(c1)/C(=C/c1[nH]c3c(c1CCCN(C)C)CCCC3)C(=O)N2` showed an IC50 of 2700 nM.
Still for that read-out and setting: the same measure for `CNS(=O)(=O)c1ccc2c(c1)/C(=C/c1[nH]c3c(c1CCCN(C)C)CCCC3)C(=O)N2`: 1100 nM.
On the same count and under the same terms, the same measure for `CCS(=O)(=O)c1ccc2c(c1)/C(=C/c1[nH]c3c(c1CCCN1CCN(CC(=O)O)CC1)CCCC3)C(=O)N2`: 800 nM.

The next assay concerns the target Proto-oncogene tyrosine-protein kinase Src (Homo sapiens, UniProt P12931). As to the kind of experiment: Inhibitory activity against Src protein tyrosine kinase. An outline of the steps: as §1
Compound `CNS(=O)(=O)c1ccc2c(c1)/C(=C/c1[nH]c3c(c1CCC(N)=O)CCCC3)C(=O)N2` yielded an IC50 of 30 nM.
On the same count and under the same terms, the same measure for `CNS(=O)(=O)c1ccc2c(c1)/C(=C/c1[nH]c3c(c1CCCN1CCN(C)CC1)CCCC3)C(=O)N2`: 70 nM; for `CCS(=O)(=O)c1ccc2c(c1)/C(=C/c1[nH]c3c(c1CCCN1CCN(CCO)CC1)CCCC3)C(=O)N2`: 70 nM.
Still for that read-out and setting: under `CNS(=O)(=O)c1ccc2c(c1)/C(=C/c1[nH]c3c(c1CCCN1CCN(CCO)CC1)CCCC3)C(=O)N2` stands 30 nM; under `CNS(=O)(=O)c1ccc2c(c1)/C(=C/c1[nH]c3c(c1CCCN1CCOCC1)CCCC3)C(=O)N2`, 60 nM.
In the case of `CNS(=O)(=O)c1ccc2c(c1)/C(=C/c1[nH]c3c(c1CCCN1CCN(CC(=O)O)CC1)CCCC3)C(=O)N2`, the IC50 worked out at 20 nM.
On the same count and under the same terms, the same measure for `CCS(=O)(=O)c1ccc2c(c1)/C(=C/c1[nH]c3c(c1CCCN1CCC(O)CC1)CCCC3)C(=O)N2`: 70 nM; for `CCS(=O)(=O)c1ccc2c(c1)/C(=C/c1[nH]c3c(c1CCCN1CCN(C)CC1)CCCC3)C(=O)N2`: 210 nM; for `CCS(=O)(=O)c1ccc2c(c1)/C(=C/c1[nH]c3c(c1CCCN(C)C)CCCC3)C(=O)N2`: 60 nM.
Same read-out and setting: under `CNS(=O)(=O)c1ccc2c(c1)/C(=C/c1[nH]c3c(c1CCCN(C)C)CCCC3)C(=O)N2` stands 100 nM.
For `CCS(=O)(=O)c1ccc2c(c1)/C(=C/c1[nH]c3c(c1CCCN1CCN(CC(=O)O)CC1)CCCC3)C(=O)N2`, the IC50 amounted to 70 nM.

The target in another assay is Tyrosine-protein kinase Fyn (Homo sapiens, UniProt P06241). Put plainly: Inhibitory activity against Fyn tyrosine kinase.
Tyrosine-protein kinase Fyn, sequence (P06241 whole entry): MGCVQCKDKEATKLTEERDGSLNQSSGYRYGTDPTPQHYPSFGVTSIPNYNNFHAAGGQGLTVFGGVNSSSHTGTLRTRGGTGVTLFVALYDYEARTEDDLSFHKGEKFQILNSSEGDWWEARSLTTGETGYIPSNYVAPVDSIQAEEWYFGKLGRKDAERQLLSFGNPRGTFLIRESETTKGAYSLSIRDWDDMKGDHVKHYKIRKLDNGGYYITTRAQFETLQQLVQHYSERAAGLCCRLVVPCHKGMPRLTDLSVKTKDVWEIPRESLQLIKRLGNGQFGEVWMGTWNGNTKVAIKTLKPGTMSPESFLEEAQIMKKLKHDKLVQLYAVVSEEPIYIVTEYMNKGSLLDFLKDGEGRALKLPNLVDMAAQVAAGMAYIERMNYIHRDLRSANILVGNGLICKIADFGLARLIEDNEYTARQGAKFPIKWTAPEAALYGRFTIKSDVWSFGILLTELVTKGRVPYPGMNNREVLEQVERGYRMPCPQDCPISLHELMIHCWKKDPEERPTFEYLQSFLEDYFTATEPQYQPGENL
Consider `CNS(=O)(=O)c1ccc2c(c1)/C(=C/c1[nH]c3c(c1CCC(N)=O)CCCC3)C(=O)N2`, for which the IC50 worked out at 50 nM.
On the same count and under the same terms, the same measure for `CNS(=O)(=O)c1ccc2c(c1)/C(=C/c1[nH]c3c(c1CCCN1CCN(C)CC1)CCCC3)C(=O)N2`: 800 nM; for `CCS(=O)(=O)c1ccc2c(c1)/C(=C/c1[nH]c3c(c1CCCN1CCN(CCO)CC1)CCCC3)C(=O)N2`: 400 nM; for `CNS(=O)(=O)c1ccc2c(c1)/C(=C/c1[nH]c3c(c1CCCN1CCN(CCO)CC1)CCCC3)C(=O)N2`: 100 nM.
On the same count and under the same terms, the same measure for `CNS(=O)(=O)c1ccc2c(c1)/C(=C/c1[nH]c3c(c1CCCN1CCN(CC(=O)O)CC1)CCCC3)C(=O)N2`: 400 nM.
Still for that read-out and setting: the same measure for `CCS(=O)(=O)c1ccc2c(c1)/C(=C/c1[nH]c3c(c1CCCN1CCC(O)CC1)CCCC3)C(=O)N2`: 600 nM; for `CCS(=O)(=O)c1ccc2c(c1)/C(=C/c1[nH]c3c(c1CCCN1CCN(C)CC1)CCCC3)C(=O)N2`: 1200 nM.
For `CCS(=O)(=O)c1ccc2c(c1)/C(=C/c1[nH]c3c(c1CCCN(C)C)CCCC3)C(=O)N2`, the IC50 came out at 300 nM.
With `CNS(=O)(=O)c1ccc2c(c1)/C(=C/c1[nH]c3c(c1CCCN(C)C)CCCC3)C(=O)N2`, the IC50 is 60 nM. Against the preceding compound, the IC50 is about 5-fold lower.
The compound `CCS(=O)(=O)c1ccc2c(c1)/C(=C/c1[nH]c3c(c1CCCN1CCN(CC(=O)O)CC1)CCCC3)C(=O)N2` came in with an IC50 of 400 nM.

The target in another assay is Fibroblast growth factor receptor 1 (Homo sapiens, UniProt P11362). Put plainly: Inhibitory activity against Fibroblast growth factor receptor 1.
Fibroblast growth factor receptor 1, sequence (P11362 whole entry): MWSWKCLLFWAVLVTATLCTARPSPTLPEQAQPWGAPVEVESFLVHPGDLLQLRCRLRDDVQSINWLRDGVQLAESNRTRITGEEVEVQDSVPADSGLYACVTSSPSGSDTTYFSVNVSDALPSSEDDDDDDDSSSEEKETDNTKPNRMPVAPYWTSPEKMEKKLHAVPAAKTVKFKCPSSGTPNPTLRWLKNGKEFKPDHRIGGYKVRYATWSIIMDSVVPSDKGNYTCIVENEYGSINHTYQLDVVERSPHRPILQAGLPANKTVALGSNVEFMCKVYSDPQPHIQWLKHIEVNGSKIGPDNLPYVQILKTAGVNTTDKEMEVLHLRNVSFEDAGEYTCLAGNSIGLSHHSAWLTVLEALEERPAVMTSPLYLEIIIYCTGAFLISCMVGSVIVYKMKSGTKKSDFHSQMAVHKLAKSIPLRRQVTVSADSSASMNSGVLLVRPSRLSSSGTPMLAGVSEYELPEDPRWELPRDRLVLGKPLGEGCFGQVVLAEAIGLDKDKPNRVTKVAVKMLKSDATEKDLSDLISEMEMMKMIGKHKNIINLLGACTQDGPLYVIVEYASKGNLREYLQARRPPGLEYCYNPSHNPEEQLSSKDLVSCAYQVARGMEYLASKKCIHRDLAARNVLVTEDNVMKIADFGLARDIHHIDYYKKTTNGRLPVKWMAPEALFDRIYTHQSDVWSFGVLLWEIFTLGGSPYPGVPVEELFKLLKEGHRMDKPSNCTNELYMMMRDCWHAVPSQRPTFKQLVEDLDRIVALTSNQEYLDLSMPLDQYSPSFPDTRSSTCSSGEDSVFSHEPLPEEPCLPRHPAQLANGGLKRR
In turn, `CNS(=O)(=O)c1ccc2c(c1)/C(=C/c1[nH]c3c(c1CCC(N)=O)CCCC3)C(=O)N2` showed an IC50 of 70 nM.
`CNS(=O)(=O)c1ccc2c(c1)/C(=C/c1[nH]c3c(c1CCCN1CCN(C)CC1)CCCC3)C(=O)N2`: the IC50 stood at 1200 nM.
The compound `CCS(=O)(=O)c1ccc2c(c1)/C(=C/c1[nH]c3c(c1CCCN1CCN(CCO)CC1)CCCC3)C(=O)N2` displayed an IC50 of 1100 nM.
Same read-out and setting: the same measure for `CNS(=O)(=O)c1ccc2c(c1)/C(=C/c1[nH]c3c(c1CCCN1CCN(CCO)CC1)CCCC3)C(=O)N2`: 600 nM.
Same read-out and setting: the same measure for `CNS(=O)(=O)c1ccc2c(c1)/C(=C/c1[nH]c3c(c1CCCN1CCOCC1)CCCC3)C(=O)N2`: 1700 nM.
The same measure, in the same setting: the same measure for `CNS(=O)(=O)c1ccc2c(c1)/C(=C/c1[nH]c3c(c1CCCN1CCN(CC(=O)O)CC1)CCCC3)C(=O)N2`: 200 nM.
Regarding `CCS(=O)(=O)c1ccc2c(c1)/C(=C/c1[nH]c3c(c1CCCN(C)C)CCCC3)C(=O)N2`, it took 400 nM to reach half-maximal inhibition (IC50).
The same measure, in the same setting: under `CNS(=O)(=O)c1ccc2c(c1)/C(=C/c1[nH]c3c(c1CCCN(C)C)CCCC3)C(=O)N2` stands 700 nM; under `CCS(=O)(=O)c1ccc2c(c1)/C(=C/c1[nH]c3c(c1CCCN1CCN(CC(=O)O)CC1)CCCC3)C(=O)N2`, 400 nM.
